PostGolgi ctrl = growth inhibition of yeast control strain, primary screen, counter-screen for post-Golgi transport modulator project | efflux-deficient yeast background strain, growth absorbance A615, 16 h | 5% of 98,000 active | inhibition, % at 10 µM
tolC growth inh = growth inhibitors of E. coli tolC mutant, primary screen, strain BW25113 ΔtolC::kan, 384-well. OD615. growth inhibition, % at 10 µM (by protocol). 2.2% of 65,000 active. AID 573, 2007;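 active = growth inhibition at or above a cutoff equal to the mean over every tested compound plus 3 SD, cut at about 60% in these data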;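 also: growth measured after 20 h incubation at 37 °C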
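Test system: tolC-deleted E. coli BW25113; medium: LB with kanamycin 50 µg/mL; compound: single-point testing at 10 µM; incubation: 20 h compound exposure of bacteria at 37 °C; signal: OD at 615 nm; evaluation: growth inhibition in percent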
Pyk2 oligo antag = antagonists of Pyk2 self-association, primary screen, Q293 cells, FERM NanoBiT luminescence, HTS; 0.83% of 99,000 active; z-score (the deposit names both 25 µM and 10 µM); hits give low values;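 active = Z-score of -3 or lower, scaled per plate to the spread of control and sample wells; inactive = z-score above -3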;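 also: negative z-score means lost luminescence so less FERM oligomerization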
Target sequence (Q14289 whole entry, looked up): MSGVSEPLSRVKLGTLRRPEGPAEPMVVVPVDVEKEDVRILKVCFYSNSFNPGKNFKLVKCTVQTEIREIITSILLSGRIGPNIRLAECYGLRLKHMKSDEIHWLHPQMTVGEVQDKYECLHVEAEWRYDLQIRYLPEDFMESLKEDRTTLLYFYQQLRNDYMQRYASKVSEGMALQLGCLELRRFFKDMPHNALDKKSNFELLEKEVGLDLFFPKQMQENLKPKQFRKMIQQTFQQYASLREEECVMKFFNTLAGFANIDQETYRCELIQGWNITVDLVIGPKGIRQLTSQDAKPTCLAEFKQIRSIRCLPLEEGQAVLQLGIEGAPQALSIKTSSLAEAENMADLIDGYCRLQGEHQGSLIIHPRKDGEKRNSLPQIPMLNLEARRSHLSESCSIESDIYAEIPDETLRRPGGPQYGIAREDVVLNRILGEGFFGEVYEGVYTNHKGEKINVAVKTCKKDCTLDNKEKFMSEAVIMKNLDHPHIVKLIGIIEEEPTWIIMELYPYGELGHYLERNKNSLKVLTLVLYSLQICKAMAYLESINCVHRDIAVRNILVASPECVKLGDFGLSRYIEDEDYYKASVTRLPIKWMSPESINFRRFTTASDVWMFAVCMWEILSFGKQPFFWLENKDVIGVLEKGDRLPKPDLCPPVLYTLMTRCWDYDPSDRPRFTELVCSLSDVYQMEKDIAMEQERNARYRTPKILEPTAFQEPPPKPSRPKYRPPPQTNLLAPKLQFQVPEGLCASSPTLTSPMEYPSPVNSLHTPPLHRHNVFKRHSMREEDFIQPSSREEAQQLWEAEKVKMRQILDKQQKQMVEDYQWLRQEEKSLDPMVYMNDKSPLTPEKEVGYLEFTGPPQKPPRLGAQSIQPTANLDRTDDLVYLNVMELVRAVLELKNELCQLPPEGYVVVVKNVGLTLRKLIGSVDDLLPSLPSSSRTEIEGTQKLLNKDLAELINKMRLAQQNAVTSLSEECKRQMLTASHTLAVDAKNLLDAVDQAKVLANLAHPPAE
Candida biofilm = clotrimazole potentiators killing Candida biofilms, primary screen, with clotrimazole, Alamar Blue; C. albicans biofilm + clotrimazole; inhibition, % at 6 µM; 0.14% of 85,000 active;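 active = inhibition above 20%; inactive = inhibition below 20%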;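 also: preformed 24 hr biofilms exposed to compound for 48 hr; 0% = biofilm without compound and 100% = blank killed by clotrimazole plus chlorhexidine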
PostGolgi yeast = phenotypic screen on post-Golgi transport, primary screen. post-Golgi transport phenotypic cell assay. inhibition, % at 10 µM. 0.9% of 98,000 active;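 also: yeast cells grown in 1536-well plates; yeast grown about 18 h at 30C before absorbance read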
Ecoli WT expand = growth inhibitors of wild-type E. coli, primary screen, strain BW25113, expanded library, OD600 | OD600 absorbance | growth inhibition, % at 100 µM | 0.15% of 98,000 active | AID 710, 2007;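 active = growth inhibition above about 50% at one test dose, limit read from the data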;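 also: growth measured after 20 h incubation at 37 °C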
Starred values were filed as active, the others as inactive; . = no result shown. Compounds with a hit are over-represented: about 6.5% of the library has one in this group of screens. Rule as the data show it, unless noted: active = inhibition above about 30%; inactive = the rest.

SMILES | PostGolgi ctrl | tolC growth inh | Pyk2 oligo antag | Candida biofilm | PostGolgi yeast | Ecoli WT expand
O=C(CNS(=O)(=O)c1ccccc1)Nc1ccc(C(F)(F)F)cc1 | 14.3 | . | -0.27 | 3.5 | -1.2 | -6.0
CCn1c2ccccc2c2nnc(SCCCn3c(=O)[nH]c4ccccc43)nc21 | 18.7 | 39.6 | -3.47* | 6.7 | -7.4 | -1.0
Cc1nn(-c2ccccc2)c(C)c1/C=N/NC(=O)c1cc(C2CC2)[nH]n1 | 2.3 | . | -1.87 | . | -2.9 | -2.0
CC(OC(=O)c1ccc2ccccc2n1)C(=O)Nc1ccc(N2CCOCC2)cc1 (stereo not drawn) | 31.3* | -7.4 | 0.69 | -5.9 | 3.5 | -3.0
CCOc1ccc(NC2c3ccccc3C(=O)N2Cc2ccc3c(c2)OCO3)cc1 (stereo not drawn) | 31.1* | . | . | 5.2 | -3.3 | -22.0
S=C(c1ccc(N2CCCC2)cc1)N1CCCCC1 | 11.4 | 27.4 | -0.06 | 3.9 | -10.0 | -5.0
Cc1ccc(C(=O)NCCSC2CCCCC2)cc1S(=O)(=O)Nc1ccccc1 | 14.8 | . | -1.67 | . | -3.4 | -8.0
COc1cccc(-c2nc(NC(C)(C)C)c3ccccc3n2)c1O | 28.4 | 16.4 | -1.17 | 7.3 | -3.8 | 1.0
CCOC(=O)Cn1cc(C=O)c2ccccc21 | 0.8 | . | -0.56 | -3.2 | 42.1* | 5.0
CCC(C)(C)n1nnnc1C(c1ccc2ncccc2c1)N1CCN(c2nc3ccccc3s2)CC1 (stereo not drawn) | 33.7* | 34.1 | -1.56 | 8.5 | -1.7 | -14.0
O=c1[nH]c(-c2ccccc2O)nc2c1CCCC2 | 15.9 | -8.8 | 1.95 | 6.1 | 4.4 | -16.0
Cc1ccc(C)c(S(=O)(=O)C(C#N)c2nc3ccccc3nc2N2CCOCC2)c1 (stereo not drawn) | 4.1 | 70.0* | -0.07 | 4.3 | -3.3 | 1.0
CC(=O)c1c(C)nn(C(=O)N2CCOCC2)c1C | . | -28.4 | 1.33 | 11.7 | . | .
CC(C)c1nnc(NC(=O)c2c(O)c3cccc4c3n(c2=O)CC4)s1 | . | 100.0* | . | 2.5 | . | .
CS(=O)(=O)N(CC(=O)N1CCc2ccccc2C1)c1ccc2c(c1)OCO2 | 4.7 | 5.0 | -0.16 | -4.0 | -2.8 | -3.0
O=C(c1ccco1)N1CCN(C(=O)c2cc(-c3ccccc3)nc3ccccc23)CC1 | 31.1* | . | -0.19 | 5.7 | -2.6 | 4.0
COc1ccc(OC)c(NS(=O)(=O)c2cc(OC)ccc2OC)c1 | 12.4 | 2.9 | -0.15 | 0.3 | 5.8 | 3.0
Clc1cccc(-c2cc3nc4c(c(N5CCNCC5)n3n2)CCCC4)c1 | . | . | . | -3.0 | . | .
Clc1ccc(-n2nnnc2SCc2c(-c3ccccc3)nc3sccn23)cc1 | 34.7* | 12.3 | 0.38 | 5.1 | 1.0 | -17.0
O=C(Cn1cnc2c(oc3ccccc32)c1=O)N1CCCc2ccccc21 | 8.1 | 6.2 | -0.01 | 5.7 | 7.2 | 2.0
CS(=O)(=O)N1CCc2cc(-c3csc(NC(=O)Cc4cccs4)n3)ccc21 | 0.3 | 61.6* | -1.7 | 7.7 | -5.0 | -14.0
COc1ccc(S(=O)(=O)Nc2ccccc2SC)cc1C | 36.1* | 20.2 | -1.47 | -3.5 | 1.4 | 0.0
Cn1c(/C(C#N)=C(\O)CN2CCN(Cc3ccccc3)CC2)nc2ccccc21 | 14.4 | 17.0 | 1.19 | 4.5 | -2.6 | 4.0
CCCOc1ccc(C2/C(=C(\O)c3c(C)[nH]c(C(=O)OC)c3C)C(=O)C(=O)N2CCN(C)C)cc1 (stereo not drawn) | 31.5* | -25.0 | 1.01 | 7.1 | 0.7 | -6.0
COc1ccc(OC)c(-c2nnc(NC(=O)C(C)Sc3nncn3C)s2)c1 (stereo not drawn) | 5.8 | 13.1 | . | 22.5* | -0.2 | 5.0
SMILES | PostGolgi ctrl | tolC growth inh | Pyk2 oligo antag | Candida biofilm | PostGolgi yeast | Ecoli WT expand
Cc1c(N2C(=O)/C(=C/c3ccccc3)SC2=S)c(=O)n(-c2ccccc2)n1C | 8.9 | . | -0.15 | . | 4.7 | 6.0
O=C(CCn1c(=O)oc2ccccc21)N1CCN(C(c2ccccc2)c2ccccc2)CC1 | 36.5* | 63.7* | -1.21 | -3.1 | 5.2 | -13.0
Cc1ccc(S(=O)(=O)c2nc(NCc3ccc4c(c3)OCO4)sc2Cl)cc1 | 48.5* | . | -1.03 | . | -9.7 | 1.0
CC(=O)c1ccc(NC(=O)Nc2cccc(Cl)c2)cc1 | 14.4 | . | -0.02 | 3.6 | 5.2 | 52.0*
O=C(O)c1ccc(/C=N/N2CCN(Cc3ccccc3)CC2)cc1 | . | . | -0.23 | . | . | .
CN(CC(=O)Nc1ccc(S(N)(=O)=O)cc1)c1ccccc1 | -1.3 | . | 0.54 | . | -4.6 | 2.0
O=C(Cn1ncc2c(=O)oc3ccccc3c21)N1CCC(N2CCCCC2)CC1 | 14.3 | -10.9 | . | 4.9 | 1.2 | -4.0
Brc1cccc(-c2nc(-c3ccncc3)no2)c1 | 42.7* | -0.9 | 1.18 | 1.8 | 12.6 | 0.0
CCOc1ccc(-c2nc(N)ncc2Oc2ccccc2Br)c(O)c1 | 55.5* | . | -2.16 | 3.4 | 2.6 | -10.0
O=C1CC(c2ccccc2)Cc2nc3ncnn3cc21 (stereo not drawn) | 1.6 | . | 1.62 | 3.3 | 1.6 | 6.0
CCN(CC)c1nc(N)c2c(N)nc3c(c2c1C#N)CC(c1ccccc1)O3 (stereo not drawn) | 10.9 | 76.0* | -0.66 | 11.8 | 4.8 | -4.0
CC1CCCN(C(=S)NCCc2ccccc2)C1 (stereo not drawn) | 31.7* | . | -0.01 | 9.4 | -0.5 | 11.0
COC(=O)c1ccc(/C=N/OCC(=O)NC2CCCC(C)C2C)cc1 (stereo not drawn) | 40.4* | . | 0.26 | 2.6 | 11.1 | -4.0
O=C(Cn1nnc2c(cnn2-c2ccccc2)c1=O)N1CCN(c2ccccc2F)CC1 | 36.6* | 49.2 | 1.98 | 2.0 | -4.7 | -8.0
CCC1=C/C(=C/N(C)c2ccccc2)C(=O)S1 | 15.4 | -5.4 | -0.1 | -3.0 | 5.5 | 3.0
CCCN(CCC)C(=O)CC(c1ccccc1)c1ccc(C)cc1O (stereo not drawn) | 16.7 | . | -2.29 | 5.3 | 5.0 | 5.0
O=[N+]([O-])c1cc(C(F)(F)F)ccc1N/N=C/c1cc2ccccc2nc1Cl | 12.5 | . | . | . | 44.1* | -13.0
COc1ccc(OC)c(/C=N/N(C)c2ccccc2)c1 | 31.7* | . | -0.78 | 7.8 | -1.1 | 4.0
COc1cc(CNCc2ccccn2)ccc1OCc1ccc(Cl)cc1Cl | 48.6* | . | 1.92 | . | 3.4 | 24.0
Cc1nnc(NC(=O)CSc2nnc(Cc3cccn3C)n2-c2cccc(C(F)(F)F)c2)s1 | 1.9 | 4.9 | . | 23.5* | -6.0 | 0.0
C=CCn1c(SCC(=O)Nc2ncc(Cc3ccc(Br)cc3)s2)nnc1-c1ccncc1 | 10.0 | . | -1.53 | . | -5.2 | -7.0
CNc1nc(SCc2ccc(C)cc2)nc2c1CCCC2 | 33.3* | . | -0.66 | . | 10.1 | -1.0
